In ChEMBL document CHEMBL4229376, “Optimization of the pharmacokinetic properties of potent anti-trypanosomal triazine derivatives” (Eur J Med Chem, 2018):

Key:
[1] = Drug metabolism in human liver microsomes assessed as UGT mediated compound […] by measuring parent compound remaining at 5 uM after 15 mins in presence of UDPGA by UPLC/MS/ESI analysis; assay type: ADME; settings: read-out: Stability
[2] = Half life in Swiss mouse infected with Trypanosoma brucei brucei Squib 427 at 50 mg/kg, po bid for 5 days after 24 hrs by UPLC/MS/ESI analysis; assay type: ADME, organism-based; settings: in vivo
[3] = Clearance in Swiss mouse infected with Trypanosoma brucei brucei Squib 427 at 25 mg/kg, po administered as single dose after 24 hrs by UPLC/MS/ESI analysis; assay type: ADME, organism-based; settings: in vivo
[4] = Drug metabolism in human liver microsomes assessed as CYP450 mediated compound […] by measuring parent compound remaining at 5 uM after 30 mins in presence of NADPH by UPLC/MS/ESI analysis; assay type: ADME; settings: read-out: Stability
[5] = Drug level in Swiss mouse blood infected with Trypanosoma brucei brucei Squib 427 at 25 mg/kg, po bid for 5 days measured after 1 hr after last dose by UPLC/MS/ESI analysis; assay type: ADME, organism-based; settings: whole blood, read-out: Drug uptake
[6] = Cmax in Swiss mouse infected with Trypanosoma brucei brucei Squib 427 at 50 mg/kg, po bid for 5 days after 24 hrs by UPLC/MS/ESI analysis; assay type: ADME, organism-based; parameters: dose 50 mg/kg, route oral; settings: in vivo
Mus musculus = assay: Apparent volume of distribution in Swiss mouse at 25 mg/kg, po administered as single dose after 24 hrs by UPLC/MS/ESI analysis; assay type: ADME, organism-based; settings: in vivo
Outline: (§1)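 Mice in groups received one oral dose of 25 or 50 mg/kg. Plasma concentrations were followed over time up to 24 h, and PK parameters including T1/2 were derived from the concentration–time profile.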

[7] = Clearance in Swiss mouse at 25 mg/kg, po administered as single dose after 24 hrs by UPLC/MS/ESI analysis; assay type: ADME, organism-based; settings: in vivo; outline: as §1
[8] = Half life in Swiss mouse at 25 mg/kg, po administered as single dose after 24 hrs by UPLC/MS/ESI analysis; assay type: ADME, organism-based; settings: in vivo
Outline: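 Mice were given the compound orally as a single dose of either 25 or 50 mg/kg, one group per dose. Plasma concentrations were followed over time up to 24 h, and the pharmacokinetic parameters were derived from the concentration-time profile.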

[9] = Cmax in Swiss mouse at 25 mg/kg, po administered as single dose after 24 hrs by UPLC/MS/ESI analysis; assay type: ADME, organism-based; parameters: dose 25 mg/kg, route oral; settings: in vivo; outline: as §1
[10] = test system: Trypanosoma brucei brucei; assay: Antitrypanosomal activity against Trypanosoma brucei brucei Squib 427 infected in Swiss mouse assessed as mean survival days at 25 mg/kg, po bid for 5 days; assay type: functional
Outline: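 Acute mouse infection model with T. b. brucei. Dosing ran for 5 days after infection, orally or intraperitoneally, once or twice daily. Groups were 3 mice each, with vehicle-treated infected controls. The read-out was mean survival time in days, plus the number of survivors on day 14 post-infection.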

[11] = Drug level in Swiss mouse blood infected with Trypanosoma brucei brucei Squib 427 at 50 mg/kg, po bid for 5 days measured after 1 hr after last dose by UPLC/MS/ESI analysis; assay type: ADME, organism-based; settings: whole blood, read-out: Drug uptake
[12] = Drug metabolism in human plasma assessed as parent compound remaining after 15 mins by UPLC/MS/ESI analysis; assay type: ADME, cell-free; settings: read-out: Stability
Leishmania infantum = assay: Antileishmanial activity against Leishmania infantum MHOM/MA (BE)/67 amastigotes infected in primary peritoneal mouse macrophages after 120 hrs by giemsa staining-based microscopic analysis; assay type: functional, organism-based; settings: MHOM/MA (BE)/67, 120 h

Q: For Nc1nc(Nc2ccc(F)cc2)nc(Oc2ccc(F)cc2)n1, which remaining at 0.25 h, 5 µM [1] is on record?
A: Its remaining at 0.25 h, 5 µM is 107%.

Q: And the half-life [2]?
A: The half-life was 1.33 h.

Q: What about the CL/F [3] of the same molecule?
A: The CL/F was 176 mL/min.

Q: And the remaining at 0.5 h, 5 µM [4]?
A: Its remaining at 0.5 h, 5 µM is 85%.

Q: And the concentration at 1 h [5]?
A: The concentration at 1 h was 2410 ng/mL.

Q: And the Cmax [6]?
A: The Cmax was 3830 ng/mL.

Q: And the Vz (Mus musculus)?
A: The Vz was 26.7 L.

Q: And the CL/F [7]?
A: The CL/F was 70.1 mL/min.

Q: What about the half-life [8] of the same molecule?
A: Its half-life is 4.14 h.

Q: And the Cmax [9]?
A: Its Cmax is 1180 ng/mL.

Q: And the MST [10]?
A: The MST was 6 days.

Q: And the concentration at 1 h [11]?
A: Its concentration at 1 h is 3800 ng/mL.

Q: What about the remaining at 0.25 h [12] of the same molecule?
A: The remaining at 0.25 h was 80%.

Q: And the IC50 (Leishmania infantum)?
A: Its IC50 is > 64 µM.
